Active and inactive are the calls of the source. The calls are words filed in the database; no cut-off is given here.
Key:
HL-60 [1] = assay: Antiproliferative activity against human mitochondrial gene-knockout HL60 cells after 48 hrs by MTT assay; format: functional, cell-based; settings: HL-60, 48 h
Procedure, shortened: (§1)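 HL60 cells were grown in RPMI-1640 with 5% FBS. The mtDNA-knockout line was derived by 6−8 weeks in ethidium bromide (50 ng/mL) and kept with 50 μg/mL uridine and 1 mM pyruvate. Compound in DMSO was serially diluted 3-fold in RPMI […], in triplicate. Cells at 0.2 × 10⁶/mL final ran 48 h at 37 °C, 5% CO₂. MTT was added for 2 h, then overnight lysis, read at A570. IC50 is a dose-response mean ± SEM (n = 2/3).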

[2] = Inhibition of tPMET complex in human HL60 cells after 30 mins by WST-1/mPMS reduction assay; format: cell-based; settings: HL-60, 0.5 h
Procedure, shortened: (§2)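 Exponential-phase cells were resuspended in HBSS at 1.0 × 10⁶ cells/mL final. Compound in DMSO was serially diluted 10-fold in HBSS from 200 μM, in triplicate, and preincubated 30 min at 37 °C, 5% CO₂. WST-1 (500 μM final) with mPMS (20 μM final) was then added. Reduction was read in real time at 450 nm over 40 min. IC50 is a dose-response mean ± SEM (n = 2/3).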

[3] = Inhibition of tPMET complex in human mitochondrial gene-knockout HL60 cells after 30 mins by WST-1/mPMS reduction assay; format: cell-based; settings: HL-60, 0.5 h; procedure, shortened: as §2
HL-60 [4] = assay: Antiproliferative activity against human HL60 cells after 48 hrs by MTT assay; format: functional, cell-based; settings: HL-60, 48 h; procedure, shortened: as §1
HL-60 [5] = assay: Cell cycle arrest in human HL60 cells assessed as accumulation at G1 phase at 30 uM after 24 hrs by propidium iodide staining-based flow cytometric analysis (reference value: 38 %); format: functional
HL-60 [6] = assay: Cell cycle arrest in human HL60 cells assessed as accumulation at G2 phase at 30 uM after 24 hrs by propidium iodide staining-based flow cytometric analysis (reference value: 22 %); format: functional
HL-60 [7] = assay: Cell cycle arrest in human HL60 cells assessed as accumulation at S phase at 30 uM after 24 hrs by propidium iodide staining-based flow cytometric analysis (reference value: 28 %); format: functional
HL-60 [8] = assay: Cell cycle arrest in human mitochondrial gene-knockout HL60 cells assessed as accumulation at G1 phase at 30 uM after 24 hrs by propidium iodide staining-based flow cytometric analysis (reference value: 55 %); format: functional
HL-60 [9] = assay: Cell cycle arrest in human HL60 cells assessed as accumulation at sub G1 phase at 30 uM after 24 hrs by propidium iodide staining-based flow cytometric analysis (reference value: 11 %); format: functional
HL-60 [10] = assay: Cell cycle arrest in human mitochondrial gene-knockout HL60 cells assessed as accumulation at S phase at 30 uM after 24 hrs by propidium iodide staining-based flow cytometric analysis (reference value: 24 %); format: functional
HL-60 [11] = assay: Cell cycle arrest in human mitochondrial gene-knockout HL60 cells assessed as accumulation at G2 phase at 30 uM after 24 hrs by propidium iodide staining-based flow cytometric analysis (reference value: 18 %); format: functional
HL-60 [12] = assay: Cell cycle arrest in human mitochondrial gene-knockout HL60 cells assessed as accumulation at sub G1 phase at 30 uM after 24 hrs by propidium iodide staining-based flow cytometric analysis (reference value: 3 %); format: functional
HL-60 [13] = assay: Induction of apoptosis in human HL60 cells at 30 uM after 24 hrs by propidium iodide staining-based flow cytometric analysis; format: functional, cell-based
HL-60 [14] = assay: Induction of apoptosis in human mitochondrial gene-knockout HL60 cells at 30 uM after 72 hrs by propidium iodide staining-based flow cytometric analysis; format: functional, cell-based

Compound	IC50 (HL-60 [1])	IC50 [2]	IC50 [3]	IC50 (HL-60 [4])	Activity (HL-60 [5])	Activity (HL-60 [6])	Activity (HL-60 [7])	Activity (HL-60 [8])	Activity (HL-60 [9])	Activity (HL-60 [10])	Activity (HL-60 [11])	Activity (HL-60 [12])	Activity (HL-60 [13])	Activity (HL-60 [14])
COC1=C(OC)C(=O)C(CCCCCCCCCC[N+]2(C)CCOCC2)=C(C)C1=O	> 200 µM	122 µM	> 200 µM	1 µM										
COC1=C(OC)C(=O)C(CCCCCCCCCCOCc2cccc(S(=O)(=O)O)c2)=C(C)C1=O	120 µM	81 µM	70 µM	143 µM										
COC1=C(OC)C(=O)C(CCCCCCCCCC[N+](C)(Cc2ccccc2)Cc2ccccc2)=C(C)C1=O.[I-]	3 µM	10 µM	47 µM	3 µM	24%	10%	8%	35%	57%	0%	0%	0%	Active	
COC1=C(OC)C(=O)C(CCCCCCCCCCO)=C(C)C1=O [IDEBENONE]	> 200 µM	77 µM	70 µM	36 µM	51%	35%	2%	36%	12%	36%	15%	99%		
COC1=C(OC)C(=O)C(CCCCCCCCCCOc2cc(O)cc(O)c2)=C(C)C1=O	63 µM	6 µM	13 µM	16 µM									Active	Active
COC1=C(OC)C(=O)C(CCCOCc2cccc(S(=O)(=O)O)c2)=C(C)C1=O	> 200 µM	> 200 µM	> 200 µM	> 200 µM										
COC1=C(OC)C(=O)C(CCCCCO)=C(C)C1=O	8 µM	> 200 µM	123 µM	13 µM										
COC1=C(OC)C(=O)C(CCCO)=C(C)C1=O	15 µM	> 200 µM	92 µM	13 µM										
COC1=C(OC)C(=O)C(CCCCCCCCCCN2CCOCC2)=C(C)C1=O	15 µM	33 µM	46 µM	3 µM										
COC1=C(OC)C(=O)C(CCCCCCCCCCn2ccnc2)=C(C)C1=O	15 µM	14 µM	33 µM	3 µM										
COC1=C(OC)C(=O)C(CCCCCCCCCC[N+](Cc2ccccc2)(Cc2ccccc2)Cc2ccccc2)=C(C)C1=O	3 µM	14 µM	54 µM	2 µM									Active	
COC1=C(OC)C(=O)C(CCCCCCCCCCc2c(O)cc(O)cc2O)=C(C)C1=O	> 200 µM	21 µM	9 µM	> 200 µM										
COC1=C(OC)C(=O)C(CCCCCCCCCCn2cc[n+](C)c2)=C(C)C1=O	44 µM	23 µM	78 µM	35 µM										
COC1=C(OC)C(=O)C(CCCCCCCCCCn2cc[n+](Cc3ccccc3)c2)=C(C)C1=O	5 µM	9 µM	68 µM	2 µM										
COC1=C(OC)C(=O)C(CCCCCCCCCCN(Cc2ccccc2)Cc2ccccc2)=C(C)C1=O	> 200 µM	> 200 µM	> 200 µM	33 µM										

From ChEMBL document CHEMBL2321757, “Anti-leukemic activity of ubiquinone-based compounds targeting trans-plasma membrane electron transport” (J Med Chem, 2013)
